Laboratory results: ChEMBL document CHEMBL1121698, “Cyclic urea and thiourea derivatives as inducers of murine erythroleukemia differentiation” (1981)

System: Friend leukemia cell line
Assay: The degree of erythroid maturation was measured by assessing the proportion of benzidine-positive cells at a concentration of 210 mM
Assay type: functional, Mus musculus
Details: not given
Method in brief: (§1)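 Friend erythroleukemia clone 745A cells seeded at 10^5 cells/mL in DMEM with 15% fetal calf serum at 37 °C, 10% CO2. Agent given at seeding, continuous exposure, twofold-graded concentrations; Me2SO positive control in each experiment. On day 6, hemoglobin-containing cells scored cytologically by staining with acid benzidine peroxide. Optimum concentration averaged from at least two experiments.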

| Structure (SMILES) | Benzidine positive cells [%] |
| --- | --- |
| C[S+](C)[O-] [DIMETHYL SULFOXIDE] | 94 |

System: Friend leukemia cell line
Assay: Percent of untreated control cell growth evaluated in friend leukemia cells on day 3 at a concentration of 2 mM
Assay type: functional, Mus musculus
Details: not given
Method in brief: (§2)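 Friend murine erythroleukemia clone 745A grown in suspension at 37 °C, 10% CO2, in DMEM with 15% fetal calf serum, streptomycin and penicillin. Agent added at seeding of exponentially growing cells (10^5 cells/mL), continuous exposure over twofold-graded concentrations. Cell numbers counted electronically on days 3 and 6, expressed relative to untreated control. At least two separate experiments.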

| Structure (SMILES) | Cell growth [%] |
| --- | --- |
| SC1=NCCCCN1 | 54 |
| SC1=NCCCN1 | 144 |
| CCN(CC)C(=O)N(CC)CC | 69 |
| CCN1CCN(CC)C1=S | 60 |
| CN(C)C(=S)N(C)C | 123 |
| CN1CCCN(C)C1=O | 90 |
| CN1CCCNC1=O | 46 |
| O=C1NCCCCN1 | 93 |
| CN1CCN(C)C1=S | 102 |
| CN1CCCN=C1S | 107 |

System: Friend leukemia cell line
Assay: The degree of erythroid maturation was measured by assessing the proportion of benzidine-positive friend leukemia cells at a concentration of 16 mM
Assay type: functional, Mus musculus
Details: not given
Method in brief: as §1

| Structure (SMILES) | Benzidine positive cells [%] |
| --- | --- |
| CCN1CCN(CC)C1=O | 81 |

System: Friend leukemia cell line
Assay: Percent of untreated control cell growth evaluated in friend leukemia cells on day 3 at a concentration of 16 mM
Assay type: functional, Mus musculus
Details: not given
Method in brief: as §2

| Structure (SMILES) | Cell growth [%] |
| --- | --- |
| CCN1CCN(CC)C1=O | 36 |

System: Friend leukemia cell line
Assay: Cell growth of friend erythroleukemia cells measured as percentage of control on day 6 at a concentration of 1 mM
Assay type: functional, Mus musculus
Details: not given
Method in brief: as §2

| Structure (SMILES) | Cell growth [%] |
| --- | --- |
| CCN1CCCN(CC)C1=S | 97 |

System: Friend leukemia cell line
Assay: Cell growth of friend erythroleukemia cells measured as percentage of control on day 6 at a concentration of 16 mM
Assay type: functional, Mus musculus
Details: not given
Method in brief: as §2

| Structure (SMILES) | Cell growth [%] |
| --- | --- |
| CCN1CCN(CC)C1=O | 140 |

System: Friend leukemia cell line
Assay: Cell growth of friend erythroleukemia cells measured as percentage of control on day 6 at a concentration of 4 mM
Assay type: functional, Mus musculus
Details: at 4 mM

| Structure (SMILES) | Cell growth [%] |
| --- | --- |
| CCN1CCCN(CC)C1=O | 127 |
| CN1CCCN(C)C1=S | 135 |
| O=C(N1CCCCC1)N1CCCCC1 | 33 |
| CCN1CCCCN(CC)C1=O | 131 |
| O=C1NCCN1 | 108 |
| CN1CCN(C)C1=O | 73 |
| O=C1NCCCN1 | 121 |
| CN1CCCCN(C)C1=O | 61 |
| CN1CCCCN(C)C1=S | 73 |
| S=C1NCCN1 [ETHYLENE THIOUREA] | 62 |

System: Friend leukemia cell line
Assay: Percent of untreated control cell growth evaluated in friend leukemia cells on day 3 at a concentration of 0.1-10 mM
Assay type: functional, Mus musculus
Details: not given
Method in brief: as §2

| Structure (SMILES) | Cell growth [%] |
| --- | --- |
| CCCCN1CCCN(CCCC)C1=O | <5 |
| CCN(CC)C(=S)N(CC)CC | <4 |

System: Friend leukemia cell line
Assay: Effect on the replication and erythroid differentiation of friend leukemia cells on day 6 at a concentration of 210 mM
Assay type: functional, Mus musculus
Details: not given

| Structure (SMILES) | Cell growth [%] |
| --- | --- |
| C[S+](C)[O-] [DIMETHYL SULFOXIDE] | 110 |

System: Friend leukemia cell line
Assay: Cell growth of friend erythroleukemia cells measured as percentage of control on day 6 at a concentration of 0.1-10 mM
Assay type: functional, Mus musculus
Details: not given
Method in brief: as §2

| Structure (SMILES) | Cell growth [%] |
| --- | --- |
| CCCCN1CCCN(CCCC)C1=O | <1 |
| CCN(CC)C(=S)N(CC)CC | <1 |

System: Friend leukemia cell line
Assay: The degree of erythroid maturation was measured by assessing the proportion of benzidine-positive friend leukemia cells at a concentration of 1 mM
Assay type: functional, Mus musculus
Details: not given
Method in brief: as §1

| Structure (SMILES) | Benzidine positive cells [%] |
| --- | --- |
| CCN1CCCN(CC)C1=S | 61 |

System: Friend leukemia cell line
Assay: Effect on the replication and erythroid differentiation of friend leukemia cells on day 3 at a concentration of 210 mM
Assay type: functional, Mus musculus
Details: not given

| Structure (SMILES) | Cell growth [%] |
| --- | --- |
| C[S+](C)[O-] [DIMETHYL SULFOXIDE] | 72 |

System: Friend leukemia cell line
Assay: Cell growth of friend erythroleukemia cells measured as percentage of control on day 6 at a concentration of 2 mM
Assay type: functional, Mus musculus
Details: not given
Method in brief: as §2

| Structure (SMILES) | Cell growth [%] |
| --- | --- |
| SC1=NCCCCN1 | 82 |
| SC1=NCCCN1 | 44 |
| CCN(CC)C(=O)N(CC)CC | 77 |
| CCN1CCN(CC)C1=S | 120 |
| CN(C)C(=S)N(C)C | 98 |
| CN1CCCN(C)C1=O | 87 |
| CN1CCCNC1=O | 136 |
| O=C1NCCCCN1 | 104 |
| CN1CCN(C)C1=S | 95 |
| CN1CCCN=C1S | 166 |

System: Friend leukemia cell line
Assay: The degree of erythroid maturation was measured by assessing the proportion of benzidine-positive friend leukemia cells at a concentration of 0.1-10 mM
Assay type: functional, Mus musculus
Details: not given
Method in brief: as §1

| Structure (SMILES) | Benzidine positive cells [%] |
| --- | --- |
| CCCCN1CCCN(CCCC)C1=O | <1 |
| CCN(CC)C(=S)N(CC)CC | <1 |

System: Friend leukemia cell line
Assay: The degree of erythroid maturation was measured by assessing the proportion of benzidine-positive cells at a concentration of 4 mM
Assay type: functional, Mus musculus
Details: at 4 mM

| Structure (SMILES) | Benzidine positive cells [%] |
| --- | --- |
| CN1CCCN(C)C1=S | 83 |
| O=C1NCCN1 | 4 |
| CN1CCN(C)C1=O | 92 |
| O=C1NCCCN1 | 15 |
| C[S+](C)[O-] [DIMETHYL SULFOXIDE] | 75 |
| S=C1NCCN1 [ETHYLENE THIOUREA] | 21 |

System: Friend leukemia cell line
Assay: Percent of untreated control cell growth evaluated in friend leukemia cells on day 3 at a concentration of 1 mM
Assay type: functional, Mus musculus
Details: not given
Method in brief: as §2

| Structure (SMILES) | Cell growth [%] |
| --- | --- |
| CCN1CCCN(CC)C1=S | 45 |

System: Friend leukemia cell line
Assay: The degree of erythroid maturation was measured by assessing the proportion of benzidine-positive friend leukemia cells at a concentration of 4 mM
Assay type: functional, Mus musculus
Details: not given
Method in brief: as §1

| Structure (SMILES) | Benzidine positive cells [%] |
| --- | --- |
| CCN1CCCN(CC)C1=O | 70 |
| O=C(N1CCCCC1)N1CCCCC1 | 10 |
| CCN1CCCCN(CC)C1=O | 31 |
| CN1CCCCN(C)C1=O | 92 |
| CN1CCCCN(C)C1=S | 79 |

System: Friend leukemia cell line
Assay: Percent of untreated control cell growth evaluated in friend leukemia cells on day 3 at a concentration of 105 mM
Assay type: functional, Mus musculus
Details: not given
Method in brief: as §2

| Structure (SMILES) | Cell growth [%] |
| --- | --- |
| C[S+](C)[O-] [DIMETHYL SULFOXIDE] | 70 |

System: Friend leukemia cell line
Assay: Percent of untreated control cell growth evaluated in friend leukemia cells on day 3 at a concentration of 4 mM
Assay type: functional, Mus musculus
Details: at 4 mM

| Structure (SMILES) | Cell growth [%] |
| --- | --- |
| CCN1CCCN(CC)C1=O | 160 |
| CN1CCCN(C)C1=S | 75 |
| O=C(N1CCCCC1)N1CCCCC1 | 28 |
| CCN1CCCCN(CC)C1=O | 40 |
| O=C1NCCN1 | 88 |
| CN1CCN(C)C1=O | 70 |
| O=C1NCCCN1 | 124 |
| CN1CCCCN(C)C1=O | 25 |
| CN1CCCCN(C)C1=S | 64 |
| S=C1NCCN1 [ETHYLENE THIOUREA] | 128 |

System: Friend leukemia cell line
Assay: The degree of erythroid maturation was measured by assessing the proportion of benzidine-positive cells at a concentration of 2 mM
Assay type: functional, Mus musculus
Details: not given
Method in brief: as §1

| Structure (SMILES) | Benzidine positive cells [%] |
| --- | --- |
| SC1=NCCCCN1 | 42 |
| SC1=NCCCN1 | 14 |
| CN(C)C(=S)N(C)C | 79 |
| CN1CCCN(C)C1=O | 92 |
| CN1CCCNC1=O | 50 |
| O=C1NCCCCN1 | 66 |
| CN1CCN(C)C1=S | 66 |
| CN1CCCN=C1S | 22 |

System: Friend leukemia cell line
Assay: Cell growth of friend erythroleukemia cells measured as percentage of control on day 6 at a concentration of 105 mM
Assay type: functional, Mus musculus
Details: not given
Method in brief: as §2

| Structure (SMILES) | Cell growth [%] |
| --- | --- |
| C[S+](C)[O-] [DIMETHYL SULFOXIDE] | 120 |

System: Friend leukemia cell line
Assay: The degree of erythroid maturation was measured by assessing the proportion of benzidine-positive friend leukemia cells at a concentration of 2 mM
Assay type: functional, Mus musculus
Details: not given
Method in brief: as §1

| Structure (SMILES) | Benzidine positive cells [%] |
| --- | --- |
| CCN(CC)C(=O)N(CC)CC | 68 |
| CCN1CCN(CC)C1=S | 84 |
